This note sets out measurements from ChEMBL document CHEMBL1154876, “Synthesis and antimicrobial studies on novel sulfonamides containing 4-azidomethyl coumarin” (2010).

≈ marks a conversion by molar mass, not a printed value.

What all share (assay type): functional
The test system of one assay is Enterococcus faecalis. Briefly: Antibacterial activity against Streptococcus faecalis MTCC 3382 after 18 hrs by broth microdilution method. As to conditions: MTCC 3382, 18 h. A general note: In broth dilution the organism is exposed to a series of concentrations in liquid medium.
Another assay deals with Escherichia coli. Briefly: Antibacterial activity against Escherichia coli MTCC 1089 after 18 hrs by broth microdilution method. The note with it: MTCC 1089, 18 h.
For the next assay, the system named is Aspergillus niger. The assay is described as follows: Antifungal activity against Aspergillus niger after 48 to 72 hrs by broth microdilution method. The essentials: (§1)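 Test compounds were prepared as 10 mg/ml DMSO stocks and serially diluted twofold in Sabouraud's dextrose broth over 500, 250, 125, 62.5, 31.25, 16, 8, 4, 2 and 1, alongside fluconazole as reference. Plates were inoculated with 1–5 × 10⁴ cfu/ml and held at 25 °C for 48–72 h. The MIC was the lowest concentration showing no visible growth.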

For the next assay, the system named is Aspergillus fumigatus. The assay is described as follows: Antifungal activity against Aspergillus fumigatus after 48 to 72 hrs by broth microdilution method. The essentials:
as §1

The next assay relates to Candida albicans. Briefly: Antifungal activity against Candida albicans after 48 to 72 hrs by broth microdilution method. The gist of the method:
as §1

The next assay concerns Staphylococcus aureus. Briefly: Antibacterial activity against Staphylococcus aureus MTCC 3160 after 18 hrs by broth microdilution method. The note with it: MTCC 3160, 18 h.
Another assay relates to Pseudomonas aeruginosa. Briefly: Antibacterial activity against Pseudomonas aeruginosa MTCC 1034 after 18 hrs by broth microdilution method. As to conditions: MTCC 1034, 18 h.
Another assay has as its system Mucor. Briefly: Antifungal activity against Mucor fuscus after 48 to 72 hrs by broth micro dilution method. The gist of the method:
as §1

Another assay concerns Klebsiella pneumoniae. Briefly: Antibacterial activity against Klebsiella pneumoniae MTCC 3384 after 18 hrs by broth microdilution method. As to conditions: MTCC 3384, 18 h.
In another assay the test system is Bacillus subtilis. The assay is described as follows: Antibacterial activity against Bacillus subtilis MTCC 297 after 18 hrs by broth microdilution method. As to conditions: MTCC 297, 18 h.
In a further assay the test system is Fusarium oxysporum. Briefly: Antifungal activity against Fusarium oxysporum after 48 to 72 hrs by broth microdilution method. The essentials: as §1
A further assay has as its system Penicillium chrysogenum. Briefly: Antifungal activity against Penicillium chrysogenum after 48 to 72 hrs by broth microdilution method. The essentials: as §1

A word on the MIC: it is the least concentration at which growth counts as inhibited. Low readings indicate a more susceptible organism, high ones a less susceptible organism. As for `Cc1ccc(NS(=O)(=O)c2cc3c(CN=[N+]=[N-])cc(=O)oc3cc2C)cc1`, the minimal inhibitory concentration (MIC) was 16 µg/mL (≈ 41.6 µM) against Enterococcus faecalis; > 500 µg/mL in the assay with Escherichia coli; 4 µg/mL (≈ 10.4 µM) in the assay on Aspergillus niger; 16 µg/mL (≈ 41.6 µM) against Aspergillus fumigatus; 1 µg/mL (≈ 2.6 µM) in the assay on Candida albicans; 16 µg/mL (≈ 41.6 µM) in the assay on Staphylococcus aureus. In addition, the minimal inhibitory concentration (MIC) was found to be 125 µg/mL (≈ 325 µM) with Pseudomonas aeruginosa; 62.5 µg/mL (≈ 163 µM) with Mucor; 1 µg/mL (≈ 2.6 µM) against Klebsiella pneumoniae; 8 µg/mL (≈ 20.8 µM) against Bacillus subtilis; 1 µg/mL (≈ 2.6 µM) in the assay on Fusarium oxysporum; 16 µg/mL (≈ 41.6 µM) in the assay with Penicillium chrysogenum.
As to `Cc1cc2oc(=O)cc(CN=[N+]=[N-])c2cc1S(=O)(=O)Nc1ccc(Cl)cc1[N+](=O)[O-]`, the MIC in the assay on Enterococcus faecalis is 4 µg/mL (≈ 8.89 µM); in the assay on Escherichia coli, > 500 µg/mL; in the assay with Aspergillus niger it was 62.5 µg/mL (≈ 139 µM); in the assay with Aspergillus fumigatus it was > 500 µg/mL; in the assay with Candida albicans it was 16 µg/mL (≈ 35.6 µM); in the assay with Staphylococcus aureus, 4 µg/mL (≈ 8.89 µM). In addition, the MIC against Pseudomonas aeruginosa stood at 8 µg/mL (≈ 17.8 µM); in the assay on Mucor it was 8 µg/mL (≈ 17.8 µM); against Klebsiella pneumoniae, 16 µg/mL (≈ 35.6 µM); with Bacillus subtilis, 250 µg/mL (≈ 556 µM); against Fusarium oxysporum, 1 µg/mL (≈ 2.22 µM); in the assay with Penicillium chrysogenum, 125 µg/mL (≈ 278 µM).
On to `Cc1cc2oc(=O)cc(CN=[N+]=[N-])c2cc1S(=O)(=O)Nc1cc([N+](=O)[O-])ccc1Cl`, for which the MIC against Enterococcus faecalis was 2 µg/mL (≈ 4.45 µM); in the assay on Escherichia coli, > 500 µg/mL; in the assay with Aspergillus niger it was 8 µg/mL (≈ 17.8 µM); in the assay on Aspergillus fumigatus, 2 µg/mL (≈ 4.45 µM); in the assay with Candida albicans it was 4 µg/mL (≈ 8.89 µM); in the assay on Staphylococcus aureus, 2 µg/mL (≈ 4.45 µM). Moreover, the MIC against Pseudomonas aeruginosa came to 2 µg/mL (≈ 4.45 µM); in the assay with Mucor, 62.5 µg/mL (≈ 139 µM); with Klebsiella pneumoniae it was 62.5 µg/mL (≈ 139 µM); in the assay with Bacillus subtilis it was 125 µg/mL (≈ 278 µM); against Fusarium oxysporum, 1 µg/mL (≈ 2.22 µM); in the assay on Penicillium chrysogenum it was 125 µg/mL (≈ 278 µM).
As for `COc1ccccc1NS(=O)(=O)c1cc2c(CN=[N+]=[N-])cc(=O)oc2cc1C`, the MIC with Enterococcus faecalis worked out at 1 µg/mL (≈ 2.5 µM); in the assay with Escherichia coli, 250 µg/mL (≈ 624 µM); in the assay with Aspergillus niger it was 16 µg/mL (≈ 40 µM); in the assay with Aspergillus fumigatus it was 62.5 µg/mL (≈ 156 µM); in the assay on Candida albicans, 31.2 µg/mL (≈ 78 µM); against Staphylococcus aureus, 31.2 µg/mL (≈ 78 µM). The MIC in the assay on Pseudomonas aeruginosa was 125 µg/mL (≈ 312 µM); against Mucor, 31.2 µg/mL (≈ 78 µM); with Klebsiella pneumoniae it was 62.5 µg/mL (≈ 156 µM); against Bacillus subtilis, > 500 µg/mL; in the assay on Fusarium oxysporum it was 1 µg/mL (≈ 2.5 µM); against Penicillium chrysogenum, > 500 µg/mL.
On to `Cc1ccc(NS(=O)(=O)c2cc3c(CN=[N+]=[N-])cc(=O)oc3cc2C)c([N+](=O)[O-])c1`, for which the minimum inhibitory concentration (MIC) against Enterococcus faecalis is 1 µg/mL (≈ 2.33 µM); against Escherichia coli, 250 µg/mL (≈ 582 µM); against Aspergillus niger it was 31.2 µg/mL (≈ 72.8 µM); in the assay with Aspergillus fumigatus, 125 µg/mL (≈ 291 µM); in the assay on Candida albicans, 16 µg/mL (≈ 37.3 µM); against Staphylococcus aureus, 16 µg/mL (≈ 37.3 µM). Besides, the MIC was 16 µg/mL (≈ 37.3 µM) against Pseudomonas aeruginosa; 62.5 µg/mL (≈ 146 µM) in the assay on Mucor; 4 µg/mL (≈ 9.32 µM) in the assay with Klebsiella pneumoniae; 250 µg/mL (≈ 582 µM) in the assay with Bacillus subtilis; 1 µg/mL (≈ 2.33 µM) in the assay on Fusarium oxysporum; 31.2 µg/mL (≈ 72.8 µM) against Penicillium chrysogenum.
With `COc1ccc(NS(=O)(=O)c2cc3c(CN=[N+]=[N-])cc(=O)oc3cc2C)cc1`, the MIC in the assay with Enterococcus faecalis stood at 1 µg/mL (≈ 2.5 µM); in the assay on Escherichia coli it was 250 µg/mL (≈ 624 µM); in the assay with Aspergillus niger, 2 µg/mL (≈ 4.99 µM); against Aspergillus fumigatus it was 2 µg/mL (≈ 4.99 µM); against Candida albicans, 8 µg/mL (≈ 20 µM); against Staphylococcus aureus it was 4 µg/mL (≈ 9.99 µM). For the same molecule, the MIC in the assay on Pseudomonas aeruginosa is 8 µg/mL (≈ 20 µM); against Mucor, 250 µg/mL (≈ 624 µM); against Klebsiella pneumoniae it was 1 µg/mL (≈ 2.5 µM); with Bacillus subtilis, > 500 µg/mL; with Fusarium oxysporum, 1 µg/mL (≈ 2.5 µM); in the assay with Penicillium chrysogenum it was 250 µg/mL (≈ 624 µM).
Regarding `Cc1cc2oc(=O)cc(CN=[N+]=[N-])c2cc1S(=O)(=O)Nc1ccccc1[N+](=O)[O-]`, the MIC was 1 µg/mL (≈ 2.41 µM) against Enterococcus faecalis; > 500 µg/mL in the assay with Escherichia coli; 8 µg/mL (≈ 19.3 µM) in the assay with Aspergillus niger; 8 µg/mL (≈ 19.3 µM) against Aspergillus fumigatus; 250 µg/mL (≈ 602 µM) against Candida albicans; 1 µg/mL (≈ 2.41 µM) in the assay with Staphylococcus aureus. Further, the minimal inhibitory concentration (MIC) in the assay on Pseudomonas aeruginosa worked out at 4 µg/mL (≈ 9.63 µM); in the assay on Mucor it was 8 µg/mL (≈ 19.3 µM); in the assay on Klebsiella pneumoniae, 16 µg/mL (≈ 38.5 µM); against Bacillus subtilis, 62.5 µg/mL (≈ 150 µM); with Fusarium oxysporum, 1 µg/mL (≈ 2.41 µM); with Penicillium chrysogenum, 4 µg/mL (≈ 9.63 µM).
With `Cc1cc2oc(=O)cc(CN=[N+]=[N-])c2cc1S(=O)(=O)Nc1cccc(Cl)c1`, the minimal inhibitory concentration (MIC) in the assay with Enterococcus faecalis was 8 µg/mL (≈ 19.8 µM); against Escherichia coli it was > 500 µg/mL; in the assay with Aspergillus niger it was 31.2 µg/mL (≈ 77.2 µM); in the assay on Aspergillus fumigatus, 16 µg/mL (≈ 39.5 µM); against Candida albicans it was > 500 µg/mL; against Staphylococcus aureus, 1 µg/mL (≈ 2.47 µM). Besides, the MIC with Pseudomonas aeruginosa is 1 µg/mL (≈ 2.47 µM); in the assay on Mucor, > 500 µg/mL; against Klebsiella pneumoniae it was 4 µg/mL (≈ 9.88 µM); in the assay with Bacillus subtilis it was 16 µg/mL (≈ 39.5 µM); against Fusarium oxysporum, 1 µg/mL (≈ 2.47 µM); with Penicillium chrysogenum, 2 µg/mL (≈ 4.94 µM).
On to `Cc1cc2oc(=O)cc(CN=[N+]=[N-])c2cc1S(=O)(=O)Nc1ccccc1Cl`, for which the MIC is 1 µg/mL (≈ 2.47 µM) against Enterococcus faecalis; > 500 µg/mL with Escherichia coli; 62.5 µg/mL (≈ 154 µM) in the assay with Aspergillus niger; 31.2 µg/mL (≈ 77.2 µM) against Aspergillus fumigatus; 62.5 µg/mL (≈ 154 µM) with Candida albicans; 1 µg/mL (≈ 2.47 µM) against Staphylococcus aureus. The MIC with Pseudomonas aeruginosa came to 31.2 µg/mL (≈ 77.2 µM); against Mucor it was 16 µg/mL (≈ 39.5 µM); against Klebsiella pneumoniae, 1 µg/mL (≈ 2.47 µM); against Bacillus subtilis it was 125 µg/mL (≈ 309 µM); in the assay with Fusarium oxysporum it was 4 µg/mL (≈ 9.88 µM); with Penicillium chrysogenum, 31.2 µg/mL (≈ 77.2 µM).
For the molecule `Cc1cc2oc(=O)cc(CN=[N+]=[N-])c2cc1S(=O)(=O)Nc1ccc([N+](=O)[O-])cc1`, the MIC was 4 µg/mL (≈ 9.63 µM) with Enterococcus faecalis; 250 µg/mL (≈ 602 µM) with Escherichia coli; 62.5 µg/mL (≈ 150 µM) in the assay on Aspergillus niger; 250 µg/mL (≈ 602 µM) against Aspergillus fumigatus; 62.5 µg/mL (≈ 150 µM) in the assay with Candida albicans; 2 µg/mL (≈ 4.81 µM) against Staphylococcus aureus. Further, the MIC was determined as 1 µg/mL (≈ 2.41 µM) against Pseudomonas aeruginosa; 8 µg/mL (≈ 19.3 µM) in the assay on Mucor; 2 µg/mL (≈ 4.81 µM) in the assay with Klebsiella pneumoniae; 125 µg/mL (≈ 301 µM) in the assay on Bacillus subtilis; 1 µg/mL (≈ 2.41 µM) in the assay with Fusarium oxysporum; 62.5 µg/mL (≈ 150 µM) in the assay on Penicillium chrysogenum.
As for `Cc1cc2oc(=O)cc(CN=[N+]=[N-])c2cc1S(=O)(=O)Nc1ccc(Cl)cc1Cl`, the MIC is 1 µg/mL (≈ 2.28 µM) with Enterococcus faecalis; > 500 µg/mL with Escherichia coli; 250 µg/mL (≈ 569 µM) against Aspergillus niger; 250 µg/mL (≈ 569 µM) in the assay with Aspergillus fumigatus; 8 µg/mL (≈ 18.2 µM) with Candida albicans; 31.2 µg/mL (≈ 71.1 µM) in the assay with Staphylococcus aureus. Moreover, the MIC in the assay with Pseudomonas aeruginosa worked out at 2 µg/mL (≈ 4.55 µM); in the assay on Mucor, 16 µg/mL (≈ 36.4 µM); in the assay on Klebsiella pneumoniae it was 2 µg/mL (≈ 4.55 µM); in the assay with Bacillus subtilis it was 250 µg/mL (≈ 569 µM); against Fusarium oxysporum, 1 µg/mL (≈ 2.28 µM); with Penicillium chrysogenum, 62.5 µg/mL (≈ 142 µM).
